Source: PMC8562524 (Journal for Immunotherapy of Cancer, 2021)

Columns and labels:
MC38-Nectin-4 tumors = assay: Pharmacodynamics in MC38-Nectin-4 tumors; assay type: in vivo, mouse; settings: 144 hours
Procedure, shortened: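 C57BL/6J-hCD137 mice bore MC38-Nectin-4 tumors. Tumors were harvested 24, 48, 96 and 144 h after test compound 5 mg/kg at 0 and 24 h. Controls were harvested at 144 h: vehicle, a non-CD137-binding analogue (same schedule), or anti-CD137 agonist antibody 2 mg/kg every 3 days. Tumors were assessed by IHC (mouse CD8) and NanoString mRNA profiling.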

human CD137 = human CD137 (Homo sapiens, UniProt Q07011); assay type: cell-based; settings: co-culture with 4T1 cells overexpressing mouse Nectin-4, 6 hours
human CD137, sequence (Q07011 24-255): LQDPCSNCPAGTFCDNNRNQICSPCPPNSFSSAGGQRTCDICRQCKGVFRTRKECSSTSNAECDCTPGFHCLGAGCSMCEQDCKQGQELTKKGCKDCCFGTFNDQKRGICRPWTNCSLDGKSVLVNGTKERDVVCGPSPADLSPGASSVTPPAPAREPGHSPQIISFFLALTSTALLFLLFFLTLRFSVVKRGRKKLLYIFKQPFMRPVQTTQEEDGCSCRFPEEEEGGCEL

Q: For “anti-CD137 antibody agonist: anti-human 4-1BB therapeutic antibody, urelumab, Creative Biolabs Cat. No. TAB-179”, which “reprogramming of the tumor immune microenvironment (mRNA profiling)” value (MC38-Nectin-4 tumors) is on record?
A: Its value is “to lesser extent”.

Q: What about the “T cell infiltrates in tumor (CD8 IHC)” value (MC38-Nectin-4 tumors; BT7480 or NB-BCY 5 mg/kg at 0 and 24 hours, anti-CD137 antibody agonist 2 mg/kg) of the same substance?
A: The value was “increased”.

Q: What about the “CD137 agonism (reporter activity)” value (human CD137) of the same substance?
A: Its value is “induced CD137 agonism in a Nectin-4-independent manner”.
